Assay results published in ChEMBL document CHEMBL4513216, “Probing the Open Global Health Chemical Diversity Library for Multistage-Active Starting Points for Next-Generation Antimalarials” (ACS Infect Dis, 2020).

Test: Toxicity liver stage against HepG2, at 10uM
Format: cell-based
Design: test concentration 10 uM, cell line HepG2-A16-CD81EGFP
Conditions: human, HepG2-A16-CD81EGFP cells; read-out: INHIBITION
In short: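 Uninfected HepG2-A16-CD81EGFP cells, 3 × 10^3 per well, 1536-well, plated on prespotted compound at 10 μM final, parasite-free screening media added to match infected plates; puromycin 10 μM positive, DMSO 0.5% negative; run in parallel with 48 h PbLuc assay at 37 °C, 5% CO2; viability by CellTiter-Glo luminescence, normalized to controls.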

| SMILES | cytotoxicity at 10 µM [%] |
| --- | --- |
| CCC(=O)N1CCc2[nH]cnc2C12CCN(C(=O)c1snnc1C)CC2 | 13.9 |
| O=C(CCC(=O)N1CCC(c2noc3cc(F)ccc23)CC1)NC1CC1 | 5.09 |
| O=C(NCC1CC2(CO1)CN(c1ncccn1)C2)C1CCC1 (stereo not given) | -107 |
| COc1cccc2c1ccn2CCC(=O)Nc1c2c(nn1C)CSC2 | 5.11 |
| Cc1occc1C(=O)Nc1cc(N2CCNC2=O)ccc1Cl | 8.56 |
| Cc1nn(CC(C)C)c(N(C)C)c1CNCc1ccc2c(c1)OCO2 | -1.05 |
| Cc1ccc(C(NC(=O)CC2CCN(C(C)C)CC2)C(=O)O)cc1 (stereo not given) | -9.99 |
| COc1ccc(-n2nnnc2C(C)(C)Nc2ccc(C)cc2C)cc1 | 52.4 |
| Cc1cc(C)n(C2CN(c3nc(-c4ccncc4)nc4c3CCC4)C2)n1 | -33.6 |
| Cc1ccc(CN(CCCO)Cc2nc3ccccc3[nH]2)s1 | 7.18 |
| CNC(=O)[C@@H]1CC[C@@H]2[C@@H](CCN2Cc2ccccc2F)O1 | 8.1 |
| Cc1ccccc1S(=O)(=O)N1CCC(c2[nH]ncc2C)C1 (stereo not given) | -21.1 |
| Cc1cc(NC(=O)CN2CCn3c(nnc3C(C)C)C2)on1 | 5.05 |
| COCC(c1cccc(C(F)(F)F)c1)N(C)C(=O)c1cc(C)no1 (stereo not given) | 0.0161 |
| CCn1ncc2c1CCCC2NCc1cccc2c1OCCO2 (stereo not given) | 1.71 |
| CCn1cnnc1CNC(=O)N1CCOC(c2ccccc2Cl)C1 (stereo not given) | 9.32 |
| CN(C)[C@@H]1C[C@@H](CO)N(C(=O)Nc2cccc(F)c2F)C1 | -0.103 |
| Cc1noc(C)c1-c1ccc(C2CCCN2C(=O)c2cnn(C)c2)nc1 (stereo not given) | -16.7 |
| CCN(Cc1ccoc1)C(C(N)=O)c1ccc(Br)cc1 (stereo not given) | -5.5 |
| Nc1cc(C(=O)NC2CCCN(CCCc3ccccc3)C2)ccn1 (stereo not given) | 8.01 |
| O=C(Nc1ccc2c(c1)C(=O)NC2=O)c1ccc(Cl)s1 | -3.96 |
| CCN1CCN(c2ccc(F)cc2C(C)NCc2noc(C)n2)CC1 (stereo not given) | 1.8 |
| CN(C)CCN(Cc1ccccc1)C(=O)C1=NNC(=O)CC1 | -6.49 |
| CN1CC(C(=O)NCCc2ccn(-c3ccc(F)cc3)n2)CC1=O (stereo not given) | 3.38 |
| Cc1cnn(CCNCC(=O)NC2(C#N)CCCC2)c1 | -13.2 |
| O=C(COC1CCCC1)Nc1ncn(CC(=O)N2CCCCCC2)n1 | -8.16 |
| O=C(c1nc2c(s1)CCCN2C(=O)C1CC1)N1CCOCC1 | 4.96 |
| COc1ccc(NCc2ccccc2N2CCN(C(C)=O)CC2)cn1 | 1.85 |

| SMILES | cytotoxicity at 10 µM [%] |
| --- | --- |
| CCN(Cc1ccc(C#N)cc1F)C(=O)CN(C)CC(N)=O | 7.52 |
| Cc1cc(CN2CCCC2)cc(Oc2nc(C)cnc2C)c1 | -2.54 |
| O=C(Nc1ccc2c(c1)OCO2)N1CCN(CCn2cccn2)CC1 | 0.741 |
| CC1(C)CNC(=O)c2nc(-c3ccccc3)[nH]c2C1 | -7.28 |
| Cc1c(CN2CC[C@@H](N3CCC(O)CC3)[C@H](O)C2)[nH]c2ccc(F)cc12 | 4.07 |
| Cc1nc2ccccc2nc1CN(C)C1CCCN(c2cccnn2)C1 (stereo not given) | -9.71 |
| O=C(C1=CCCC1)N1CCO[C@H]2[C@@H](OCC3CC3)CC[C@@H]21 | -5.66 |
| CCN(C(=O)CNc1cc(C)c(F)cc1C(N)=O)C1CC1 | 2.14 |
| CCc1cccc(N2CCC(NC(=O)C3CCC3)CC2)c1 | 3.6 |
| COC(C)(C)Cn1ccnc1-c1cccc(C(C)N(C)C)c1 (stereo not given) | -3.59 |
| CN(C)CCn1c([C@H]2CCCO2)cc2cccnc21 | 17.1 |
| COCCC(=O)N1CCC2(CCN(Cc3cccc(F)c3)C2)C1 (stereo not given) | -60.2 |
| CS(=O)(=O)c1ccc(NCC2CCCO2)c(S(C)(=O)=O)c1 (stereo not given) | 3.72 |
| O=C(Cc1c(F)cccc1F)N1CCN(CC(=O)N2CCCC2)CC1 | 4.57 |
| COCc1cccc(C(=O)N2C[C@@H]3CC[C@H]2CN(Cc2cscn2)C3)n1 | 5.01 |
| O=C(NCC(c1ccccc1)N1CCOCC1)Nc1cn[nH]c1 (stereo not given) | -15.8 |
| CSc1nnc(CNC(=O)Nc2ccccc2Br)n1C | 1.31 |
| COCc1cnc2n1CCN(S(=O)(=O)c1c(C)nn(C)c1C)C2C (stereo not given) | 15.4 |
| CC(C)NC(=O)c1cc(-c2ccc(S(C)(=O)=O)cc2)nc2c1cnn2C | 4.21 |
| CCc1nc(C2CCCN2C(=O)c2nccnc2N)no1 (stereo not given) | -18.7 |
| O=C(c1ccoc1)N1CC[C@@H](N2CCOCC2)[C@@H]1Cc1ccccc1 | -82 |
| Cc1nn(C)c(C)c1CN1CCN(CC2(O)CCCN(C)C2)CC1 (stereo not given) | 9.07 |
| NC(=O)C1(Cc2ccccc2-c2ccccc2)CCCN(CC2CC2)C1 (stereo not given) | 1.67 |
| CCN1CCOC(CNCc2ccc(OC)c(F)c2)C1 (stereo not given) | 1.79 |
| CSCC(=O)N1CCCCC1Cn1cc(C)cn1 (stereo not given) | -8.24 |
| Cc1nc(CN2CCCC(N(C)CC3(O)CCCCC3)C2)no1 (stereo not given) | -10.3 |
| CCOc1cccc(CNc2cncc(-n3cccn3)n2)c1 | -0.363 |
